The entries come from a sample that favours hits as a whole.
p-CIP stab down: p/CIP-EGFP fusion destabilizers, primary screen, fluorescence, F442A cells. Q05BA5. 16 h. decrease of EGFP signal, % at 10 µM. 290,000 tested, 0.01% active. AID 1984, 2009;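 active = EGFP signal decrease of at least 30% at 10 µM or well 3 SD below plate mean, unless failing retest; inactive = the rest, including hits failing retest or dose response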
ABCB6 inh 2: ABCB6 transporter inhibitors, primary screen, K562-ABCB6 cells, flow cytometry, MLPCN library. K562-ABCB6 porphyrin accumulation, 1 h; stronger effect = lower value. fluorescence ratio to DMSO, % at 10 µM. 360,000 tested, 0.19% active;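 active = fluorescence ratio to DMSO below 75%, the collection mean minus 3 SD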;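 note: signal is porphyrin accumulated inside mitochondria; 100% equals median channel fluorescence of DMSO control wells; lower ratio means ABCB6 inhibition with less porphyrin fluorescence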
Cl transport mod: KCC2 cotransporter modulators, thallium flux, primary screen, cell-based, HEK293 KCC2, FluoZin-2 fluorescence, MLSMR; B-score of Tl+ flux slope (higher = more flux/activation; lower = inhibition) at 10 µM; KCC2 cells, thallium flux FluoZin-2 fluorescence; 190,000 tested, 2.2% active; AID 1456, 2008; Solute carrier family 12 member 5 (Homo sapiens), Q9H2X9;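 active = thallium flux slope and its plate-corrected score both differing from the plate sample mean at a set confidence after two filtering rounds, in either direction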;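 note: slope of fluorescence scaled to starting intensity during 10 to 20 s after thallium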
V-ATPase pH: regulators of yeast V-ATPase proton pumping, primary screen, pHLuorin cytosolic pH fluorescence | S. cerevisiae | response, % at 10 µM | 350,000 tested, 0.37% active | AID 504577, 2011; in the data active = response mostly above about 7.3%, no sharp cut-off; inactive = mostly below about 5.4%; note: actives read high
Dynein transport: inhibitors of GR-EGFP nuclear translocation, primary screen, dynein cargo transport inhibitor project, imaging, high-content, 3617.4 mouse cells | test concentration mostly 20 µM; stimulated with dexamethasone, 1 µM; stronger effect = lower value | z-score, hits read low | 220,000 tested, 0.47% active;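 active = plate z-score of nuclear minus cytoplasmic receptor signal below a set negative limit, without overly bright fluorescence or cell loss, cut at about -3.5 in these data, passing the limit was not always enough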;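 note: z-score of nuclear minus cytoplasmic ring GR-EGFP intensity difference per well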
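Also added: dexamethasone, 1.0 µM final. Medium: tet-free, stripped-serum medium. Detection: fixed, Hoechst-stained cells imaged at 10x for EGFP. Read-out: nuclear-to-cytoplasmic GR-EGFP distribution per well. Times: induction 48 h, compound 1 h, agonist 30 min.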
ABCB6 inh CP1: ABCB6 transporter inhibitors, confirmation, K562-ABCB6 cells, flow cytometry, cherry pick 1; shares compounds with ABCB6 inh 2; K562-ABCB6 porphyrin accumulation, 1 h; stronger effect = lower value; ratio response (% of DMSO), % at 10 µM; 700 tested, under 10 active;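 active = repeat-averaged ratio response below 75% of DMSO, the collection mean minus 3 SD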;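 note: median porphyrin fluorescence at 575 nm with 488 nm excitation from mitochondria; lower ratio means less porphyrin signal so ABCB6 inhibition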
* = called active by the depositor; / = no result given.

SMILES | p-CIP stab down | ABCB6 inh 2 | Cl transport mod | V-ATPase pH | Dynein transport | ABCB6 inh CP1
COc1ccccc1NC(=O)Nc1ccccc1Br | 5 | 105 | -1.9 | -4 | -0.87 | /
CCCCOc1ccc(C(=O)NCCN2CCC(n3c(=O)[nH]c4ccccc43)CC2)cc1 | / | 121 | / | / | / | /
Cc1cc(O)c(C(C)C)cc1NC(=O)Cn1nc(C)c2ccccc2c1=O | -14 | 74* | -0.035 | 0 | 0.62 | 101
COc1ccccc1-c1noc2c1C(=O)N(Cc1cn(Cc3ccccc3)nn1)CC2 | / | 97 | / | / | / | /
Cc1cnc(C(=O)OCc2ccc(Br)cc2)cn1 | -6 | 73* | / | 0 | / | 104
Cc1cccc(C(=O)NNC(=O)C2CCCCC2)c1O | / | 98 | / | 1 | / | /
O=C(COc1ccccc1)N1CCN(C(=O)COc2ccccc2)CC1 | 9 | 68* | / | 0 | / | 99
COc1cccc(-c2nc(NC(C)C)c3ccccc3n2)c1O | 7 | 49* | / | -1 | 0.55 | 99
O=C(Nc1nnc(-c2ccccc2)o1)C1CCCCC1 | -4 | 99 | / | -2 | -0.32 | /
O=C(NC(=S)NCCN1CCOCC1)c1ccc(F)cc1 | 0 | 93 | -0.25 | -4 | 0.16 | /
Cc1ccc(F)c(S(=O)(=O)NC(=O)C2(C)CCN2C(=O)Cc2cccc3ccccc23)c1 (stereo not given) | / | 85 | / | / | / | 97
COC(CNC(=O)c1cnn2c(C)c(Cc3ccccc3)c(C)nc12)OC | 14 | 92 | -0.28 | -1 | -0.00027 | 96
COc1ccccc1Cn1nnc2c(=O)[nH]c(C3CCN(C(=O)c4ccccc4Cl)CC3)nc21 | 2 | 99 | -1.5 | 0 | 0.14 | 100
CCOC(=O)c1c(NC(=O)c2ccc(N3C(=O)[C@@H]4[C@H](C3=O)[C@H]3C=C[C@@H]4C3)cc2)sc2c1CC(C)CC2 (stereo not given in full) | 3 | 68* | -0.64 | -3 | 0.15 | 96
CCCCCC(=O)N1C[C@H](n2cc(C3CC3)nn2)[C@@H](O)C[C@@H]1c1ccc(Cl)cc1 | / | 98 | / | 2 | / | /
O=C(Nc1ccc2oc(-c3ccccc3)nc2c1)c1cccs1 | -13 | 89 | -0.8 | -6 | 9.3 | /
O=C1c2ccccc2C(=O)N1CCc1csc(-c2cccc(F)c2)n1 | -1 | 72* | -1.2 | 1 | 0.56 | 98
Cn1c(=O)c2ncn(CC(=O)NCCOCc3ccccc3Cl)c2n(C)c1=O | -16 | 66* | 0.87 | 2 | 0.084 | 100
COc1ccc(S(=O)(=O)Nc2c(NC3CCCCC3)c3ccccc3oc2=O)cc1 | -1 | 71* | / | -3 | / | 98
COC(=O)C1CCN(S(=O)(=O)c2c[nH]c(=O)[nH]c2=O)CC1 | / | 94 | / | 1 | / | 99
Cc1ccc(S(=O)(=O)NC(=O)C2(C)CCN2C(=O)Cc2ccc(-c3ccccc3)cc2)cc1 (stereo not given) | / | 97 | / | / | / | 102
COC(=O)c1ccc(N2C(c3cc(OC)cc(OC)c3)=Cc3ccc(-c4ccc(C(N)=O)cc4)cc3C2CC(=O)C2CC2)cc1 (stereo not given) | / | 96 | / | / | / | /
Cc1cccn2c(=O)c3cc(S(=O)(=O)c4ccccc4)c(=N)n(Cc4ccco4)c3nc12 | 3 | 66* | / | -1 | -1.3 | 104
COc1c(C)cc(Br)cc1C(=O)NC(=S)NCc1ccco1 | -54 | 101 | / | -1 | / | /
CC1(C)CC(=O)C=C(Nc2cc(-c3ccccc3)[nH]n2)C1 | 5 | 47* | / | 0 | -0.83 | 100
SMILES | p-CIP stab down | ABCB6 inh 2 | Cl transport mod | V-ATPase pH | Dynein transport | ABCB6 inh CP1
CC1CCN(C(=O)c2ccccc2NC(=O)Nc2ccccc2)CC1 | -21 | 11* | / | 5 | / | 98
CCOc1cc(C(=O)NCc2ccc(-c3nc4ccccc4o3)cc2)cc(OCC)c1OCC | -8 | 70* | / | -1 | 0.49 | 98
CSCCC(=O)N1CCCC(N2CCN(c3cccc(C(F)(F)F)c3)CC2)C1 (stereo not given) | 0 | 100 | / | -2 | / | /
COc1ccc(-c2csc(C(NC(C)=O)c3cccc(F)c3)n2)cn1 (stereo not given) | / | 106 | / | / | / | /
O=C1N(CCCN2C(=O)C3(OCCO3)c3ccccc32)c2ccccc2C12OCCO2 | 2 | 68* | / | 0 | 0.81 | 103
CCCCn1nnc(NC(=O)c2ccc(-c3ccccc3[N+](=O)[O-])o2)n1 | -11 | 93 | -1.6 | -2 | 0.03 | /
CN(C)c1ccc(/C=N/n2c(-c3cccnc3)n[nH]c2=S)cc1 | -13 | 103 | 0.82 | / | 0.29 | /
Cc1ccc(CNc2ncnc3ccc(-c4ccoc4C)cc23)o1 | / | 97 | / | / | / | /
CCCCCCCCN1C(=O)[C@H](CC(=O)NCc2cccc3ccccc23)C[C@@]2(C(=O)OCC)CCCC=C12 | / | 95 | / | / | / | /
CC(C)(CNC(=O)c1ccc(S(=O)(=O)Nc2cccc(C(F)(F)F)c2)cc1)N1CCOCC1 | / | 72* | / | 2 | / | 102
O=C(c1ccc(S(=O)(=O)Nc2cccc(C(F)(F)F)c2)cc1)N1CCOCC1 | -4 | 97 | / | 2 | / | /
COc1ccc(C(CNC(=O)c2ccc(Cl)c(NC(=O)c3cccs3)c2)N2CCCC2)cc1 (stereo not given) | / | 99 | / | 0 | / | /
CC(C)c1ccc(OCC(=O)Nc2ccc(OC(F)(F)F)cc2)cc1 | -11 | 63* | 0.22 | 0 | 0.068 | 99
CC(C)(C)NC(=O)c1cccc(NC(=O)c2cccc(O)c2)c1 | -17 | 63* | -0.75 | -5 | -0.036 | 101
O=C(c1ccccc1)C(C(=O)N1CCc2ccccc2C1)n1ccccc1=O (stereo not given) | 7 | 73* | -0.56 | -1 | -0.44 | 98
CC1(C(=O)NS(=O)(=O)c2ccccc2)CCN1C(=O)Cc1ccccc1 (stereo not given) | / | 98 | / | / | / | /
Cc1ccc(Nc2nc(-c3cccnc3)nc3ccccc23)cc1 | -16 | 71* | -1.5 | 4 | -0.084 | 98
CC(=O)c1cccc(NC(=O)CCC(=O)c2ccc(F)cc2)c1 | -12 | 95 | / | 1 | / | /
COC(=O)c1c(-c2ccc(N(C)C)cc2)oc2c1C(OC)CCC2 (stereo not given) | / | 98 | / | / | / | /
Cc1ccc2c(Cl)cc(Cl)c(OCC(=O)Nc3cc(S(=O)(=O)N(C)C)ccc3C)c2n1 | -6 | 94 | -0.98 | -1 | 0.58 | /
O=C(Nc1cccc(Oc2ccccc2)c1)C1Cc2c(-c3ccc4c(c3)OCO4)ccnc2O1 (stereo not given) | / | 102 | / | / | / | 98
COc1ccc(NC(=O)c2sc(=O)n(Cc3ccc(F)c(Cl)c3)c2C)cc1OC | / | 103 | / | / | / | /
S=C(Nc1cccc2ccccc12)N1CCN(c2ncccn2)CC1 | 4 | 111 | 0.033 | 3 | 0.058 | /
COc1cc(OC)cc(C(=O)Nc2nnc(-c3cccnc3)o2)c1 | 11 | 92 | -1.6 | 3 | 0.3 | /
